The record followed here is ChEMBL document CHEMBL3792306, “Antichagasic and trichomonacidal activity of 1-substituted 2-benzyl-5-nitroindazolin-3-ones and 3-alkoxy-2-benzyl-5-nitro-2H-indazoles” (Eur J Med Chem, 2016).

Where only a bound is given, the exact number is not on record here.

The subject of data set [1] is Trypanosoma cruzi. Description: Antichagasic activity against Trypanosoma cruzi CL-B5 epimastigotes […] assessed as growth inhibition after 72 hrs by beta galactosidase reporter gene assay. The format is functional, organism-based. The essentials: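 Then CPRG (200 µM final, pH 7.4) in Triton X-100 added for 3 h at 37 °C, A595 read. Triplicates, three independent runs; IC50 from dose–response of %growth inhibition, mean ± SD.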
For orientation: In a reporter assay the amount or activity of a reporter protein is the signal.

A short description of data set [2]: Cytotoxicity against mouse L929 cells after 48 hrs by resazurin assay. Format: cell-based. As to conditions: read-out: LC50. In short, it runs like this: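 L929 fibroblasts, 15×10^3 cells/well in MEM, attached 3 h. Exposed to compounds for 48 h at 37 °C, 5% CO2. Resazurin (2 mM solution in PBS) added for 3 h; fluorescence read at 535/590 nm to give % cytotoxicity. Triplicate wells, three independent runs. LC50 taken from concentration vs %C curves, mean ± SD.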
(Resazurin is reduced to fluorescent resorufin, in cell work by metabolically active cells.)

In data set [3] the test system is Trypanosoma cruzi. Briefly: Antichagasic activity against Trypanosoma cruzi CL-B5 intracellular amastigotes in mouse L929 cells assessed as growth inhibition after 7 days by beta galactosidase reporter gene assay. Format: functional, organism-based. The conditions noted are these: CL-B5, L929, 168 h. In short, it runs like this:
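L929 fibroblasts (10,000/well, MEM) infected overnight at 33 °C, 5% CO₂ with CL-B5 lacZ tissue-culture trypomastigotes (1:6 cell:parasite). Washed, then 7 days with compound in fresh MEM. CPRG (400 µM final, pH 7.4) in 3% Triton X-100 for 3 h at 37 °C, A595. Triplicates; IC50 from %amastigote growth inhibition curves, mean ± SD.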

The nature of data set [4]: Selectivity index, ratio of LC50 for mouse L929 cells to IC50 for Trypanosoma cruzi CL-B5 lacZ epimastigotes […]. The format is toxicity, cell-based. The conditions noted are these: read-out: Ratio LC50/IC50. In short, it runs like this: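 SI = LC50 (L929, 48 h resazurin) / epimastigote IC50. […] CPRG (200 µM final, 0.9% Triton X-100, pH 7.4) added for 3 h at 37 °C, A595 read. Triplicates, n = 3; IC50 from %EGI curves.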

Data set [5] can be described thus: Selectivity index, ratio of LC50 for mouse L929 cells to IC50 for Trypanosoma cruzi CL-B5 lacZ amastigotes in mouse L929 cells. Format: toxicity, cell-based. As to conditions: read-out: Ratio LC50/IC50. In short, it runs like this: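 SI = LC50 (L929, 48 h resazurin) / amastigote IC50. Amastigotes: L929 cells (10,000/well, MEM) infected overnight at 33 °C with CL-B5 lacZ tissue-culture trypomastigotes (1:6 cell:parasite), washed, then exposed to compounds for 7 days. CPRG (400 µM final, 3% Triton X-100, pH 7.4) added for 3 h at 37 °C, A595 read. Triplicates; IC50 from %AGI curves. Assayed only when epimastigote SI warranted.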

Data set [6] deals with Trypanosoma cruzi. Description: Antichagasic activity against Trypanosoma cruzi Tulahuen amastigotes in mouse L929 cells assessed as growth inhibition after 96 hrs by beta galactosidase reporter gene assay. Format: functional, organism-based. The conditions noted are these: L929, 96 h. In short, it runs like this: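 L929 cells (4000/well, RPMIS) held 24 h at 37 °C, then exposed 2 h to Tulahuen C4 lacZ trypomastigotes (1:10). Infection established 48 h, then compounds for 96 h at 37 °C, 5% CO₂. 500 µM CPRG in 0.5% Nonidet P40 for 18 h, A570. Triplicates; IC50 from %inhibition curves, mean ± SD.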

Data set [7] deals with Trypanosoma cruzi. Briefly: Antichagasic activity against Trypanosoma cruzi Y strain epimastigotes […] assessed as growth inhibition after 48 hrs by resazurin assay. Format: functional, organism-based. In short, it runs like this:
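Y strain epimastigotes (3 × 10⁶/mL, log phase, pre-grown overnight at 28 °C) exposed 48 h at 28 °C, cell-free. Resazurin added for 5 more h, fluorescence read at ex 535/em 590 nm. Triplicates, three independent runs; IC50 from %growth inhibition curves, mean ± SD.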

In data set [8] the test system is Trypanosoma cruzi. Description: Antichagasic activity against Trypanosoma cruzi Y strain amastigotes in mouse cardiomyocytes assessed as growth inhibition after 48 hrs by giemsa staining based assay. The format is functional, organism-based. The essentials: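 Primary embryonic Swiss mouse cardiac cells (100,000/well on gelatin-coated coverslips) infected 24 h with Y strain bloodstream trypomastigotes (1:10), washed, then 48 h with compound in DMEM. Bouin-fixed, Giemsa-stained. Infected cells and parasites per infected cell scored in 400 cells in duplicate; endocytic index = product. IC50 from %EI curves, mean ± SD.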

Data set [9] in a line: Cytotoxicity against mouse Cardiomyocytes after 48 hrs by Prestoblue assay. On the set-up: species or system Cardiomyocyte. The conditions noted are these: read-out: LC50. The essentials:
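Primary embryonic cardiac cells from Swiss mice, grown in DMEM with CaCl2, L-glutamine, 5% FBS and chick embryo extract. Seeded at 6×10^4 cells/well on gelatin, pre-incubated 24 h, then exposed to compounds for 48 h at 37 °C, 5% CO2. Morphology and contractility checked by light microscopy. PrestoBlue added for 5 h, absorbance read at 570/600 nm. Triplicates, n = 3; LC50 from dose–response, mean ± SD.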

The test system of another data set is Trichomonas vaginalis. Briefly: Trichomonacidal activity against metronidazole-sensitive Trichomonas vaginalis JH31A#4 trophozoites after 24 hrs by resazurin dye based fluorescence assay. As to conditions: JH31A#4, 24 h. Format: functional, organism-based. The essentials:
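Trophozoites in TYM with 10% FBS, 37 °C, 5% CO₂, seeded at 10⁵/mL in glass tubes. After 5 h, compounds added at 9.37–300 µM final (DMSO <0.2%). Viability read by resazurin fluorimetry after 24 h at 37 °C. Metronidazole 25 µM as reference. At least two runs in triplicate; IC50 with 95% limits by probit.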

Data set [10] is described as follows: Cytotoxicity against african green monkey Vero cells assessed as inhibition of cell growth after 24 hrs by resazurin dye based fluorescence assay. The conditions noted are these: chlorocebus sabaeus. In short, it runs like this:
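Vero CCL-81 cells (50,000/well, RPMI with 10% FBS) attached 6 h at 37 °C, then 24 h with compound. Resazurin added for 3 h, fluorescence at ex 535/em 590 nm. Triplicates in two independent assays; CC50 and 95% confidence limits by probit analysis.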

Data set [11] can be described thus: Cytotoxicity against african green monkey Vero cells assessed as inhibition of cell growth at 300 uM after 24 hrs by resazurin dye based fluorescence assay. The conditions noted are these: chlorocebus sabaeus, read-out: Activity.
The nature of data set [12]: Selectivity index, ratio of CC50 for african green monkey Vero cells to IC50 for metronidazole-sensitive Trichomonas vaginalis JH31A#4 trophozoites. The format is functional. The essentials:
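Selectivity index = Vero CC50 (24 h resazurin, probit) divided by trophozoite IC50 (24 h resazurin, probit) for the named T. vaginalis isolate.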

One may read the IC50 as the concentration needed to halve the response being measured. Consider `O=c1c2cc([N+](=O)[O-])ccc2n(CCO)n1Cc1ccccc1`, for which the concentration for half-maximal inhibition (IC50) in the data set with Trypanosoma cruzi [1] was determined as 1580 nM; with Trypanosoma cruzi [3], 220 nM; in the data set on Trypanosoma cruzi [6], 810 nM; in the data set on Trypanosoma cruzi [7], 3180 nM; in the data set on Trypanosoma cruzi [8] it was 600 nM; in the data set on Trichomonas vaginalis, 17900 nM. Further, the CC50 at 48 h was more than 256000 nM in data set [2] and more than 100000 nM in data set [9]. In addition, the selectivity ratio in [4] is more than 162; in data set [5], more than 1160. Further, the CC50 at 24 h in data set [10] was more than 300000 nM. Moreover, in data set [11], the inhibition at 24 h, 300 µM is less than 20%. Further, the “Ratio CC50/IC50” value in [12] is given as more than 16.7.
`O=C(Cn1ccnc1[N+](=O)[O-])NCc1ccccc1` [BENZNIDAZOLE]: the half-maximal inhibitory concentration (IC50) with Trypanosoma cruzi [1] amounted to 22700 nM; in the data set with Trypanosoma cruzi [3] it was 680 nM; with Trypanosoma cruzi [6] it was 1660 nM; in the data set with Trypanosoma cruzi [8], 1770 nM. Moreover, the CC50 at 48 h in [2] is more than 256000 nM; in data set [9] it was more than 100000 nM. Moreover, the selectivity ratio is more than 11.3 in data set [4] and more than 376 in data set [5].
